Measured values pooled from the literature.
Target: Inhibitor of nuclear factor kappa-B kinase subunit epsilon (IKBKE, Homo sapiens, UniProt Q14164)
One construct used (Q14164 1-716): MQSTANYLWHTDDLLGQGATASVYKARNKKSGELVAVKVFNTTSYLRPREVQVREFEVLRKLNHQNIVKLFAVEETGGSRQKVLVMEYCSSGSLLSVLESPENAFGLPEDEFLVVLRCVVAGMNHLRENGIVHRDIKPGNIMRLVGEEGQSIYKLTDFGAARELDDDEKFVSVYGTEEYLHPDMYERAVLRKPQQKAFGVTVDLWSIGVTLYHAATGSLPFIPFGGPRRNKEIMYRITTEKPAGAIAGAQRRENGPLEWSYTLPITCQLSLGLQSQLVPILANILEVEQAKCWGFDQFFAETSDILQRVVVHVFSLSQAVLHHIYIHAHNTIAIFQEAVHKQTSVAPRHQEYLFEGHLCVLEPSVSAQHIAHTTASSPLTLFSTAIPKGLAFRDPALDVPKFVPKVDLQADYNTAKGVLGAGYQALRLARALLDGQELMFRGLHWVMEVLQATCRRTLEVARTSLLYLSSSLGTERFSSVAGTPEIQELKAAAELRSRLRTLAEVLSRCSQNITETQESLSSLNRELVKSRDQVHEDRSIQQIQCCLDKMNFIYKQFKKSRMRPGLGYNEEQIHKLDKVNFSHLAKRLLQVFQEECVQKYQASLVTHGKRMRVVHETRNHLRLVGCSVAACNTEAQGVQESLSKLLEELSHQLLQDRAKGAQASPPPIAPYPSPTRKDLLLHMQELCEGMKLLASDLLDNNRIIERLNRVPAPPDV

| Compound | test | setting | quantity | result |
| --- | --- | --- | --- | --- |
| CO[C@@H]1[C@H](N(C)C(=O)c2ccccc2)C[C@H]2O[C@]1(C)n1c3ccccc3c3c4c(c5c6ccccc6n2c5c31)C(=O)NC4 | enzyme activity, inhibitor | 1 µM | inhibition | 97% |
| C#Cc1cc(-c2cc(Nc3nc(N[C@@H](C)c4ccc(F)cn4)ncc3Cl)n[nH]2)ccc1C=O | enzyme activity, inhibitor | 0.2 µM | inhibition | 14.7% |
| Cc1ccc(NC(=O)c2ccnc(C(F)(F)F)c2)cc1-c1cc(OCCO)nc(N2CCOCC2)c1 | binding | 1 µM | remaining binding | 94% |
| CCCCC(=O)Nc1ccc(-c2ccc3ncn(CCC)c(=O)c3c2)cn1 | binding, competition with immobilised ligand | 0.5 µM | remaining binding | 93% |
| Cc1cc(O)c(-c2ccc([C@@H](C)CN(C)C)cc2)c2c1[nH]c(=O)c1sccc12 | enzyme activity, inhibitor | 0.1 µM | inhibition | -7.74% |
| COc1ccc2[nH]c3c4[nH]c5ccc(OC)cc5c4c4c(c3c2c1)C(=O)NC4=O | binding | 1 µM | remaining binding | 48% |
| C=CC(=O)N1CCC([C@@H]2CCNc3c(C(N)=O)c(-c4ccc(Oc5ccccc5)cc4)nn32)CC1 | enzyme activity, inhibitor | 1 µM | inhibition | 1% |
| CC(C)S(=O)(=O)c1ccc2nccc(Nc3ccc4sc(C5CCCC5)nc4c3)c2c1 | enzyme activity, inhibitor | 1 µM | activity vs control | 113% |
